# What was measured:
# SR = test: Cytotoxicity against human SR cells after 48 hrs by SRB assay; assay type: functional; settings: read-out: GI50
# Procedure, shortened: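 NCI 60-cell-line five-dose screen. Cells were grown in 1640 medium with 5% fetal calf serum and 2 mM L-glutamine, with inoculum density set by cell line, and pre-incubated 24 h. Compound in DMSO was added at 10^-4 to 10^-8 M (10-fold steps) with 48 h continuous exposure. Growth was read by SRB protein assay, and GI50, TGI and LC50 were derived from dose-response.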
# NCI-H522 = test: Cytotoxicity against human NCI-H522 cells after 48 hrs by SRB assay; assay type: functional; settings: NCI-H522, 48 h, read-out: GI50
# Procedure, shortened: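 NCI five-dose screen on the ~60-line human tumor panel. Cells grown in RPMI-1640 with 5% fetal calf serum and 2 mM L-glutamine, seeded at line-dependent density and preincubated 24 h. Compound added from DMSO at 10-fold dilutions from 10^-4 to 10^-8 M, continuous exposure 48 h. Growth read by sulforhodamine B protein stain. GI50, TGI and LC50 derived per line.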
structure (smiles),measurement,setting,value
O=c1[nH]cc(F)c(=O)[nH]1 [FLUOROURACIL],GI50,SR,0.0238 µM
same,GI50,NCI-H522,7.28 µM
